From ChEMBL document CHEMBL3864121, “Development of ebsulfur analogues as potent antibacterials against methicillin-resistant Staphylococcus aureus” (Bioorg Med Chem, 2016)
Calls of active or inactive are those of the source. No cut-off for these calls is given here.

How the values were obtained:
Staphylococcus aureus [1] = assay: Bacteriostatic activity against methicillin-resistant Staphylococcus aureus S22 at 0.5 times MIC measured up to 3 to 6 hrs by time kill analysis; type: functional
Staphylococcus aureus [2] = assay: Bacteriostatic activity against methicillin-resistant Staphylococcus aureus S22 at MIC measured up to 3 to 6 hrs by time kill analysis; type: functional
Staphylococcus aureus [3] = assay: Bacteriostatic activity against methicillin-resistant Staphylococcus aureus S22 at 4 times MIC measured after 24 hrs by time kill analysis; type: functional
Staphylococcus aureus [4] = assay: Antibiofilm activity against methicillin-sensitive Staphylococcus aureus ATCC 6538 assessed as reduction of biofilm at […] ug/ml measured after 24 hrs by crystal violet staining based method relative to control; type: functional; set-up: scale not given: the % may be the effect or the level left
[5] = Cytotoxicity against mouse RBCs assessed as hemolysis up to […] measured after 1 hr; type: toxicity, Erythrocyte; conditions: mouse red blood cells, read-out: Activity
Mus musculus = species: Mus musculus; assay: Cytotoxicity against mouse RBCs assessed as hemolysis at 0.24 to 31.2 ug/ml measured after 1 hr; type: toxicity; conditions: erythrocyte
Procedure, shortened: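 Murine red blood cells were exposed to compounds at various concentrations, with amikacin as a control. Percent hemolysis was scored against untreated cells (0%) and 1% Triton X (100%).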

[6] = tested on: Staphylococcus epidermidis RP62A; assay: Inhibition of thioredoxin reductase in Staphylococcus epidermidis ATCC 35984 assessed as induction of ROS production at 1 to 4 times MIC measured after 1 hr by DCFH-DA staining-based fluorescence microscopic analysis
Procedure, shortened: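 Untreated cells served as the negative control and 1 mM H2O2 as the positive control. Cells were stained with DCFH-DA (40 µg/mL) and ROS were visualized by fluorescence microscopy.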

Staphylococcus aureus [7] = assay: Antibacterial activity against methicillin-resistant Staphylococcus aureus S22 using 1 10^6CFU/ml measured after overnight incubation by broth double-dilution method; type: functional

## O=c1c2ccccc2sn1-c1ccccc1
Staphylococcus aureus [1]
  Activity: Active
Staphylococcus aureus [2]
  Activity: Active
Staphylococcus aureus [3]
  Activity: Active
Staphylococcus aureus [4]
  Activity: 40%
[5]
  hemolysis at 1 h: ≤ 20%
Mus musculus
  Activity: Non-Toxic
[6]
  Activity: Active
Staphylococcus aureus [7]
  Activity: Active
